According to publication PMC5689159 (Biochemistry and Biophysics Reports, 2016):

Columns and labels:
litchi lectin = experiment: tryptophan fluorescence quenching; format: binding, Litchi chinensis; details: free lectin; 150 mM NaCl, 10 mM CaCl2, pH 7.5, 298 K; n = 0.9
Outline: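 Steady-state fluorescence emission spectra of dilute lectin solutions (10−4−10−6 M) recorded at 298 K in 1 cm path-length quartz cells on a fluorescence spectrophotometer. UV–vis absorption spectra were taken under the same conditions.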

[1] = biological target: litchi lectin (Litchi chinensis seed lectin) (Litchi chinensis); experiment: native gel or EMSA

Row | Ka/ (10^4) (M^-1) (litchi lectin) | stoichiometry N [1] | Molecule
1 | 4.9 (±0.2)×10^4 |  | OC[C@H]1O[C@H](O[C@H]2[C@H](O)[C@@H](O)C(O)O[C@@H]2CO)[C@H](O)[C@@H](O)[C@@H]1O (some centres unmarked) [maltose]
2 |  | 2 | litchi lectin (Litchi chinensis seed lectin) (natural protein)
